Experimental data: ChEMBL document CHEMBL3124917, “Design, synthesis, and biological evaluation of deuterated C-aryl glycoside as a potent and long-acting renal sodium-dependent glucose cotransporter 2 inhibitor for the treatment of type 2 diabetes” (J Med Chem, 2014)
pIC50: −log10 of the molar value.

Tests used:
[1] = tested on: Canis familiaris; assay: Antidiabetic activity in Beagle dog assessed as urinary glucose excretion at 0.03 mg/kg, po administered 1 hr prior to glucose challenge measured after 1 to 24 hrs relative to dapagliflozin; format: functional, Canis lupus familiaris, Urine
How it was run: (§1)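 Overnight-fasted beagle dogs, n = 3 per group, given 0.03 mg/kg orally by gavage in 10% PEG400; vehicle controls received 10% PEG400. Oral glucose (2 g/kg, 5 mL/kg) given 1 h post-dose. Urine collected in metabolic cages at 0–8 and 8–24 h, glucose read on a biochemistry analyzer. Expressed as % of reference positive control; mean ± SD.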

[2] = tested on: Canis familiaris; assay: Antidiabetic activity in Beagle dog assessed as urinary glucose excretion at 0.03 mg/kg, po administered 1 hr prior to glucose challenge measured after 8 to 24 hrs relative to dapagliflozin; format: functional, Canis lupus familiaris, Urine
How it was run: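 Overnight-fasted beagle dogs, n = 3 per group, given 0.03 mg/kg orally by gavage in 10% PEG400; vehicle controls received 10% PEG400. Oral glucose (2 g/kg, 5 mL/kg) given 1 h post-dose. Expressed as % of reference positive control; mean ± SD.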

[3] = tested on: Canis familiaris; assay: Antidiabetic activity in Beagle dog assessed as urinary glucose excretion at 0.03 mg/kg, po administered 1 hr prior to glucose challenge measured after 1 to 8 hrs relative to dapagliflozin; format: functional, Canis lupus familiaris, Urine; how it was run: as §1
[4] = tested on: Rattus norvegicus; assay: Antidiabetic activity in Sprague-Dawley rat assessed as urinary glucose excretion at 1 mg/kg, po administered 1 hr prior to glucose challenge measured after 1 to 24 hrs relative to dapagliflozin; format: functional, Urine
How it was run: (§2)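 Overnight-fasted Sprague-Dawley rats, n = 3 per group, dosed 1 mg/kg by oral gavage in 30% PEG400; controls received vehicle. Oral glucose (2 g/kg, 10 mL/kg) given 1 h post-dose. Urine collected in metabolic cages at 0–4 and 4–24 h, glucose measured on a biochemistry analyzer. Expressed as % of reference positive control; mean ± SD.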

[5] = tested on: Rattus norvegicus; assay: Antidiabetic activity in Sprague-Dawley rat assessed as urinary glucose excretion at 1 mg/kg, po administered 1 hr prior to glucose challenge measured after 4 to 24 hrs relative to dapagliflozin; format: functional, Urine; how it was run: as §2
[6] = tested on: Rattus norvegicus; assay: Antidiabetic activity in Sprague-Dawley rat assessed as urinary glucose excretion at 1 mg/kg, po administered 1 hr prior to glucose challenge measured after 1 to 4 hrs relative to dapagliflozin; format: functional, Urine; how it was run: as §2
[7] = AUC (0 to infinity) in Sprague-Dawley rat at 3 mg/kg, po by LC-MS/MS analysis; format: ADME, organism-based; set-up: time infinity, dose 3 mg/kg, route oral; details: plasma
How it was run: (§3)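 Male Sprague-Dawley rats, n = 4 per group, overnight-fasted. Oral gavage of 3 or 1 mg/kg in 30% PEG400; i.v. arm at 1 mg/kg. Orbital plexus blood taken under ether at 0.083–24 h; plasma deproteinized and assayed by LC-MS/MS. Noncompartmental parameters derived; mean ± SD reported.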

[8] = Half life in Sprague-Dawley rat at 3 mg/kg, po by LC-MS/MS analysis; format: ADME, organism-based; set-up: dose 3 mg/kg, route oral; details: in vivo; how it was run: as §3
[9] = Cmax in Sprague-Dawley rat at 3 mg/kg, po by LC-MS/MS analysis; format: ADME, organism-based; set-up: dose 3 mg/kg, route oral; details: in vivo; how it was run: as §3
[10] = Tmax in Sprague-Dawley rat at 3 mg/kg, po by LC-MS/MS analysis; format: ADME, organism-based; set-up: dose 3 mg/kg, route oral; details: in vivo; how it was run: as §3
[11] = molecular target: T1, Sodium/glucose cotransporter 1 (Homo sapiens, UniProt P13866); assay: Inhibition of full length human SGLT1 assessed as methyl-alpha-D-[U-14C]glucopyranoside uptake after 2 hrs by cell-based topcount scintillation counting analysis
T1 sequence (P13866 whole entry): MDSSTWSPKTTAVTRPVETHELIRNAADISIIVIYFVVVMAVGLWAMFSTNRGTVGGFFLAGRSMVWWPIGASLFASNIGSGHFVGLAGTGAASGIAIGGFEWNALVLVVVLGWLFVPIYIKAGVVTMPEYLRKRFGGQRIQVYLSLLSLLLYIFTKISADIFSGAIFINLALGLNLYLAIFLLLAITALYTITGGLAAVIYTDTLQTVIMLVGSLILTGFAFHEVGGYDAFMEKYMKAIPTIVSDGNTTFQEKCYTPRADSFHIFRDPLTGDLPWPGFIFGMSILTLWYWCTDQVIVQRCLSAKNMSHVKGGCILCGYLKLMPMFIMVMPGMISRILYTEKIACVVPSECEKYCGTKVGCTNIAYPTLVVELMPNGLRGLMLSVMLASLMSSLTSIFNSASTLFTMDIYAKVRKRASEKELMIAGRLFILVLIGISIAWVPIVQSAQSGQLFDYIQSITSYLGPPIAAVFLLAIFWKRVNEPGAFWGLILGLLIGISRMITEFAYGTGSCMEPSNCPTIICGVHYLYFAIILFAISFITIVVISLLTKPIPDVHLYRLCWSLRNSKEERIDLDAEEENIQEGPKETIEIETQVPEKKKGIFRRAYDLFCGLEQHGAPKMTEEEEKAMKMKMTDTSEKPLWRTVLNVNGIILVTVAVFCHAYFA

[12] = molecular target: T2, Sodium/glucose cotransporter 2 (Homo sapiens, UniProt P31639); assay: Inhibition of full length human SGLT2 assessed as methyl-alpha-D-[U-14C]glucopyranoside uptake after 1.5 hrs by cell-based topcount scintillation counting analysis
T2 sequence (P31639 whole entry): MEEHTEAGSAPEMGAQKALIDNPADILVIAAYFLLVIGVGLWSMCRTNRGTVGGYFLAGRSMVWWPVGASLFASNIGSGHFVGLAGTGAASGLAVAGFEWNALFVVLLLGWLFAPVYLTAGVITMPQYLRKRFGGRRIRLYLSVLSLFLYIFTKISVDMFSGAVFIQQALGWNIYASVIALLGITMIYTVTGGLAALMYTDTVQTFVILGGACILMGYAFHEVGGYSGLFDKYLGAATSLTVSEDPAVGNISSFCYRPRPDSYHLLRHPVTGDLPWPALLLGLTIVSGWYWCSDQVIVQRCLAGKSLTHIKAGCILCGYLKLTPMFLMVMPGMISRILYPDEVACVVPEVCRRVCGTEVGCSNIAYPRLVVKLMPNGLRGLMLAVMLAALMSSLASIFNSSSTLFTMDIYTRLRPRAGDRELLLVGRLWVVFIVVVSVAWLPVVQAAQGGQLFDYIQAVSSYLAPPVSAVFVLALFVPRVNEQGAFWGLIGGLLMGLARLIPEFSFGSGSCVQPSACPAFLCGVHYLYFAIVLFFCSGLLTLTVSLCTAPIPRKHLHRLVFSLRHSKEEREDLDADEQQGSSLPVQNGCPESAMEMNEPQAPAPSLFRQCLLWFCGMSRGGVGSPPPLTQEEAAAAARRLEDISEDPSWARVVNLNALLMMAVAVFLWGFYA

Row | AUC(0-inf) [7] | half-life [8] | Cmax [9] | Tmax [10] | pIC50 [11] | pIC50 [12] | Compound | Activity [1] | Activity [2] | Activity [3] | Activity [4] | Activity [5] | Activity [6]
1 | 16100 ng·h/mL |  |  |  |  |  | [2H]C([2H])(c1ccc(OCC)cc1)c1cc([C@@H]2O[C@H](CO)[C@@H](O)[C@H](O)[C@H]2O)ccc1Cl | 10200 mg | 6830 mg | 3400 mg | 2220 mg | 2060 mg | 168 mg
2 | 22600 ng·h/mL |  |  |  |  |  | [2H]C([2H])([2H])C([2H])([2H])Oc1ccc(Cc2cc([C@@H]3O[C@H](CO)[C@@H](O)[C@H](O)[C@H]3O)ccc2Cl)cc1 | 12000 mg |  | 3470 mg | 2300 mg | 2150 mg | 145 mg
3 | 5350 ng·h/mL | 5.66 h | 1400 ng/mL | 0.75 h |  |  | [2H]C([2H])([2H])Oc1ccc(C([2H])([2H])c2cc([C@@H]3O[C@H](CO)[C@@H](O)[C@H](O)[C@H]3O)ccc2Cl)cc1 |  |  |  | 2100 mg | 1990 mg | 101 mg
4 |  |  |  |  |  |  | [2H][C@@]1(c2ccc(Cl)c(Cc3ccc(OCC)cc3)c2)O[C@H](CO)[C@@H](O)[C@H](O)[C@H]1O | 12700 mg | 8910 mg | 3760 mg | 2650 mg | 2460 mg | 193 mg
5 |  |  |  |  | 5.15 | 8.17 | [2H]C([2H])([2H])Oc1ccc(C([2H])([2H])c2cc([C@]3([2H])O[C@H](CO)[C@@H](O)[C@H](O)[C@H]3O)ccc2Cl)cc1 |  |  |  | 1650 mg | 1480 mg | 166 mg
